The source of these data is ChEMBL document CHEMBL1926635, “Identification of novel molecular scaffolds for the design of MMP-13 inhibitors: a first round of lead optimization” (Eur J Med Chem, 2012).

Data set [1] deals with Collagenase 3 (Homo sapiens, UniProt P45452). Briefly: Inhibition of human MMP13 using Mca-Lys-Pro-Leu-Gly-Leu-Dap(Dnp)-Ala-Arg-NH2 as substrate pre-incubated for 4 hrs before substrate addition measured every 15 secs for 15 mins by fluorimetry.
Data set [2] has as its target 72 kDa type IV collagenase (Homo sapiens, UniProt P08253). Kind of data set: Inhibition of human MMP2 using Mca-Lys-Pro-Leu-Gly-Leu-Dap(Dnp)-Ala-Arg-NH2 as substrate pre-incubated for 4 hrs before substrate addition measured every 15 secs for 15 mins by fluorimetry. In outline: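 APMA 2 mM for 1 h at 37 °C activated the proenzyme. MMP-2 at 0.56 nM final was incubated with inhibitor for 4 h at 25 °C in pH 7.5 Tris buffer with NaCl, CaCl₂, 0.05% Brij-35 and 1% DMSO. Fluorescence was read at 325/395 nm, in triplicate. Percent inhibition was taken against the uninhibited control. IC50 came from ≥5 concentrations within 10–90% inhibition, fitted to Vi/Vo = 1/(1+[I]/IC50).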

The target in data set [3] is Matrix metalloproteinase-14 (Homo sapiens, UniProt P50281). Briefly: Inhibition of recombinant human MMP14 catalytic domain using Mca-Lys-Pro-Leu-Gly-Leu-Dap(Dnp)-Ala-Arg-NH2 as substrate pre-incubated for 4 hrs before substrate addition measured every 15 secs for 15 mins by fluorimetry. In outline:
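Catalytic domain used at 1 nM final and incubated with inhibitor for 4 h at 25 °C in Tris 50 mM pH 7.5, NaCl 150 mM, CaCl₂ 10 mM, 0.05% Brij-35 and 1% DMSO. Fluorescence was read at 325/395 nm, in triplicate. Percent inhibition was taken against the no-inhibitor control. IC50 was fitted to Vi/Vo = 1/(1+[I]/IC50) from ≥5 concentrations within 10–90% inhibition.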

Data set [4] addresses Stromelysin-1 (Homo sapiens, UniProt P08254). Kind of data set: Inhibition of human MMP3 using Mca-Arg-Pro-Lys-Pro-Val-Glu-Nva-Trp-Arg-Lys(Dnp)-NH2 as substrate pre-incubated for 4 hrs before substrate addition measured every 15 secs for 15 mins by fluorimetry. In outline:
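Pro-MMP-3 was activated with trypsin for 30 min at 37 °C, then quenched with soybean trypsin inhibitor. Enzyme at 5 nM final was pre-incubated with inhibitor for 4 h at 25 °C in Tris 50 mM pH 7.5, NaCl 150 mM, CaCl₂ 10 mM, 0.05% Brij-35 and 1% DMSO. Fluorescence was read at ex 325/em 395 nm, in triplicate. IC50 was fitted to Vi/Vo = 1/(1+[I]/IC50) from ≥5 concentrations giving 10–90% inhibition.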

A short description of data set [5]: Dissociation constant, pKa of the compound. It counts as physicochemical.
Data set [6] has as its target T1, Interstitial collagenase (Homo sapiens, UniProt P03956).
T1 sequence (P03956 whole entry): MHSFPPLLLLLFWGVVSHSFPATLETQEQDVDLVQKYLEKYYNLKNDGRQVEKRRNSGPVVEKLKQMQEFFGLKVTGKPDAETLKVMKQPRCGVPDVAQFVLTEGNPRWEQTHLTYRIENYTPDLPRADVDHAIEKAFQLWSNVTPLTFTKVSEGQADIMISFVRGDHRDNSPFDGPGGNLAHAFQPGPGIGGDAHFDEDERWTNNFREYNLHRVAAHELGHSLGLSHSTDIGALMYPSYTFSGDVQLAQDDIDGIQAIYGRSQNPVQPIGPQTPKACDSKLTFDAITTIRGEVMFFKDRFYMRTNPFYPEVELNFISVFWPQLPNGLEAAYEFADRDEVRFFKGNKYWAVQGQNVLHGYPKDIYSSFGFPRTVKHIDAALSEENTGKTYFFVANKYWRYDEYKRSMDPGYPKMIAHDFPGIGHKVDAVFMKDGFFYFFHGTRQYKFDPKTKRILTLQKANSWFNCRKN
Kind of data set: Inhibition of human MMP1 using Mca-Lys-Pro-Leu-Gly-Leu-Dap(Dnp)-Ala-Arg-NH2 as substrate pre-incubated for 4 hrs before substrate addition measured every 15 secs for 15 mins by fluorimetry. The essentials:
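Pro-MMP-1 activated with APMA 2 mM for 2 h at 37 °C. Enzyme at 2.0 nM final was pre-incubated with inhibitor for 4 h at 25 °C in Tris 50 mM pH 7.5, NaCl 150 mM, CaCl₂ 10 mM, 0.05% Brij-35 and 1% DMSO. Read-out was fluorescence at ex 325/em 395 nm, in triplicate. IC50 was fitted to Vi/Vo = 1/(1+[I]/IC50) using ≥5 concentrations giving 10–90% inhibition.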

A word on the IC50: it is the concentration at which inhibition is half-maximal. In general, pKa refers to the negative logarithm of the acid dissociation constant. The low end stands for a stronger acid or weaker base, the high end for a weaker acid or stronger base.

Chain of Stromelysin-1 (P08254 whole entry): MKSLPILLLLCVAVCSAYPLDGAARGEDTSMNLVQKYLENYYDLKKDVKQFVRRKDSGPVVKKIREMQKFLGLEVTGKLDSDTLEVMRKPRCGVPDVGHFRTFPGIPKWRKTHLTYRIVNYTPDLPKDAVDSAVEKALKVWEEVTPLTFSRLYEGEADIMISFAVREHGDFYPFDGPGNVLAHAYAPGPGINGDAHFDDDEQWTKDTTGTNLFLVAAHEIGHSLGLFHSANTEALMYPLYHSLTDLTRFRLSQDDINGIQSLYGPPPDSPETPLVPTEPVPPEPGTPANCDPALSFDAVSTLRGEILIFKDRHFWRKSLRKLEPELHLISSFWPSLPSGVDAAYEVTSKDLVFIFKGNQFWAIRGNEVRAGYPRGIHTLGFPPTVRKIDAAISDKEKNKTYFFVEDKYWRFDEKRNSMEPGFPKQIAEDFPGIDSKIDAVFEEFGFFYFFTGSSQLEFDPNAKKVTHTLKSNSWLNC
Chain of 72 kDa type IV collagenase (P08253 whole entry): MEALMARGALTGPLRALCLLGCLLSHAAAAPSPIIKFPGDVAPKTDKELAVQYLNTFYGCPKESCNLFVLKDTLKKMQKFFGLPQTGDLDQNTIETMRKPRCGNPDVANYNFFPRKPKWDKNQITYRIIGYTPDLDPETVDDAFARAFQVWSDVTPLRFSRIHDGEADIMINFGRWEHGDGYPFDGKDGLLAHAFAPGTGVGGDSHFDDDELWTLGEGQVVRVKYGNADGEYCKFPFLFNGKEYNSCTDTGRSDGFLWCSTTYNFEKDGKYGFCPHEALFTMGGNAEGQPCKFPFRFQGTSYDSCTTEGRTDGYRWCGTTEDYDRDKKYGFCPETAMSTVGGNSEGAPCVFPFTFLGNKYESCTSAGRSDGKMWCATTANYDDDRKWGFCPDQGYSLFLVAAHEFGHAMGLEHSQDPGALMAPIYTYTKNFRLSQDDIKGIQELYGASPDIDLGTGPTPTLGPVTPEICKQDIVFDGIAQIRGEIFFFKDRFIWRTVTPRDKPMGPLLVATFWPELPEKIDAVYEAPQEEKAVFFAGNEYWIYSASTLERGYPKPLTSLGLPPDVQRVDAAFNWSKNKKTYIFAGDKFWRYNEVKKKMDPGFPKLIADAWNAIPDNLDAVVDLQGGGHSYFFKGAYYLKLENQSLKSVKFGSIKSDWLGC

On to `O=c1oc2ccccc2cc1-c1cn(-c2ccccc2)c(S)n1`, for which, in data set [1], the IC50 was 177 µM.

In the case of `O=C(O)c1cccc(-n2cc(-c3cc4ccccc4oc3=O)[nH]c2=S)c1`, the IC50 in data set [2] is 67 µM; in data set [3] it was 51 µM; in data set [4], 110 µM; in data set [6], 400 µM. In addition, the pKa in data set [5] came out at 3.91.

On to `O=C(O)CCCN1C(=O)S/C(=C\C=C\c2ccccc2)C1=O`, for which the IC50 in data set [2] was 2.7 µM; in data set [3], 21 µM; in data set [1] it was 22 µM; in data set [4], 110 µM; in data set [6] it was 93 µM. For the same compound, in data set [5], the pKa worked out at 3.89.

Regarding `O=C(O)COc1ccccc1/C=C1/NC(=S)NC1=O`, the IC50 in data set [2] is 61 µM; in data set [3], 55 µM; in data set [1], 67 µM; in data set [4], 77 µM; in data set [6] it was 114 µM. This compound also displayed a pKa in data set [5] of 3.68.

On to `COc1ccc(-c2ccc(/C=C3/SC(=S)N(CC(=O)O)C3=O)o2)cc1`, for which the IC50 in data set [2] was found to be 350 µM; in data set [3] it was 310 µM; in data set [1] it was 120 µM; in data set [4] it was 850 µM; in data set [6] it was 860 µM. Further, in data set [5], the pKa is 3.62.

Consider `COc1ccc(-c2cs/c(=N\c3ccccc3)n2/N=C/c2ccccc2)cc1OC`, for which the IC50 in data set [2] is 120 µM; in data set [3], 150 µM; in data set [1], 140 µM; in data set [4], 230 µM; in data set [6], 360 µM.

In the case of `CCOC(=O)c1cccc(-n2cc(-c3cc4ccccc4oc3=O)[nH]c2=S)c1`, the IC50 in data set [1] was more than 300 µM.

`COc1ccc2oc(=O)c(-c3cn(-c4cccc(C(=O)O)c4)c(=S)[nH]3)cc2c1` showed an IC50 in data set [1] of 3.2 µM.

`O=C(O)c1cccc(-n2cc(-c3cc4cccc(O)c4oc3=O)[nH]c2=S)c1` registered an IC50 in data set [1] of 5.5 µM.

For `COc1cc(Cl)cc2cc(-c3cn(-c4cccc(C(=O)O)c4)c(=S)[nH]3)c(=O)oc12`, 4.9 µM corresponded to half-maximal inhibition in data set [1] (IC50).

`C=CCc1cc(OC)c2oc(=O)c(-c3cn(-c4cccc(C(=O)O)c4)c(=S)[nH]3)cc2c1` showed an IC50 in data set [1] of 4.9 µM.

In turn, `CCOc1ccc(-c2ccc(S(=O)(=O)N[C@@H](C(=O)O)C3CCN(C(=O)OC(C)C)CC3)s2)cc1` came in with a pKa in data set [5] of 2.55.
